Compound activity: PubChem, Broad Institute
An excerpt weighted towards active compounds, which were near 3.5% of everything screened.
MITF act – activators of MITF-driven TRPM1 promoter activity in SK-MEL-5 cells. activation, % at 12.5 µM. 300,000 compounds, 0.75% hits. SK-MEL-5 TRPM1-promoter luciferase, 24 h; % of positive control, neutral wells = 0;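 active = mean activation of at least 80% with every replicate also reaching 80%; inconclusive = mean reaches 80% but some replicate falls short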
Wnt act – Wnt/beta-catenin pathway activation | Wnt/beta-catenin reporter cell assay, activator, plate reader | activation, % at 9.35 µM | 300,000 compounds, 1.2% hits | AID 743398; in the data active = activation above about 30%, passing the limit was not always enough; inconclusive = no clear call, values can overlap the other calls
Cneo AK release – causes C. neoformans cell lysis | adenylate kinase release luminescence, 4 h; normalised: neutral wells 0, clomiphene wells 100 | lysis activity, % at 15 µM | 360,000 compounds, 0.2% hits | AID 651654;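 active = mean lysis activity across replicates of at least 80%, whatever share of replicates individually reach that level; inactive = mean lysis activity below 80%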
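Assay system: Cryptococcus neoformans yeast cells / Dosing: single-point compound dose / Timing: 4 h at 37 °C static, read 1 h later / Measured by: luminescence of released adenylate kinase using an AK detection reagent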
HIV Env fusion – blocks HIV Env-driven cell-cell fusion | AID 651610 | 360,000 compounds, 1.1% hits | HeLa-JRFL Env/CEM21 cell fusion, luciferase | inhibition, % at 12.3 µM;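 active = mean replicate inhibition score of at least 50 and every replicate individually at or above 50; inconclusive = only one of the two criteria met; inactive = mean below 50 and not all replicates reaching 50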
ERAP1 inh – inhibitors of human ERAP1 aminopeptidase; Q9NZ08; recombinant ERAP1, Leu-AMC fluorescence, 60 min; inhibition, % at 10.7 µM; 340,000 compounds, 0.15% hits; AID 652197;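 active = mean replicate inhibition of at least 30%, or all replicates individually reaching that 30% level; inactive = mean below 30% and not every replicate reaching it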
Target sequence (Q9NZ08 whole entry, looked up): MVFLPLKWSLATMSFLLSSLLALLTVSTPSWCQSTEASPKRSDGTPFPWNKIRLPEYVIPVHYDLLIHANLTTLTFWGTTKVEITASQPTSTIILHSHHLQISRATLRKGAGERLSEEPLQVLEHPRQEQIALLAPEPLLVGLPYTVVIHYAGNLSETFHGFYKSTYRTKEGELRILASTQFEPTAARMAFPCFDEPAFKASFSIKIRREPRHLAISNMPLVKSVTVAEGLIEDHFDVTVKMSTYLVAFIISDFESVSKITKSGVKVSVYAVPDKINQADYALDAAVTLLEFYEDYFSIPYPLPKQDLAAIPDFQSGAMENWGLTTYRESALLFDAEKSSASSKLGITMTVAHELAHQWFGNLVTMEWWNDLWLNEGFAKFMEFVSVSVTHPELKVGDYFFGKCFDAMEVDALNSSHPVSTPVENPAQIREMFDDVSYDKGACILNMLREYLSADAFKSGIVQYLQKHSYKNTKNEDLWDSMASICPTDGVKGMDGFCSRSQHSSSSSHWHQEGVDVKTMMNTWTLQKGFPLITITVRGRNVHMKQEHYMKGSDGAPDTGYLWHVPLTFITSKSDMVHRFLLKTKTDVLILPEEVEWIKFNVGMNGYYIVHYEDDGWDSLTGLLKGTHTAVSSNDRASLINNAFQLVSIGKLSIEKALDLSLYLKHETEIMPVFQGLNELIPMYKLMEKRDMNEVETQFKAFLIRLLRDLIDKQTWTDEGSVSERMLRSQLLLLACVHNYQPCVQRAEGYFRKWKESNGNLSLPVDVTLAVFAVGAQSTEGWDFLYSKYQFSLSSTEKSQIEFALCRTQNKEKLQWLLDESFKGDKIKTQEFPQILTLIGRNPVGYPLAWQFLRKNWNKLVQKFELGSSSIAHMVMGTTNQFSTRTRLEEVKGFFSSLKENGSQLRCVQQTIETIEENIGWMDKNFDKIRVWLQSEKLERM
esBAF inh – SWI/SNF esBAF complex inhibition. 350,000 compounds, 2% hits. AID 602393. mouse ES cells, Bmi1-luciferase knock-in reporter, 24 h; 100% = twice the neutral-well signal. reporter increase, % at 12.5 µM; in the data active = activation above about 40%; inconclusive = no clear call, values can overlap the other calls;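 note: a rise in the Bmi1 reporter signal indicates esBAF inhibition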
Numbers stand for hits.

For CN(C)S(=O)(=O)c1ccc(C(=O)NCc2ccccc2)cc1 the results were MITF act inactive and esBAF inh inactive.
Screening COc1cc2c(cc1[N+](=O)[O-])-c1ccc([N+](=O)[O-])cc1C2 returned Wnt act inactive, Cneo AK release inactive, HIV Env fusion inactive, ERAP1 inh inactive and esBAF inh inactive.
CC(C)[C@H](CN(N=O)[C@@H](Cc1ccccc1)CN(C)N=O)N(CCc1ccccc1)N=O was read as MITF act inactive, Wnt act inactive, Cneo AK release inactive, HIV Env fusion 67.6, ERAP1 inh inactive and esBAF inh inactive.
For CCOC(=O)c1oc2nc(C)c3c(c2c1N)CC(C)(C)OC3 the results were Cneo AK release inactive, HIV Env fusion inactive and esBAF inh inactive.
For COCC(=O)N1[C@H](CNC(=O)c2ccccn2)[C@@H](c2ccccc2)[C@@H]1CO the results were Cneo AK release inactive and esBAF inh inactive.
`O=C(C1CC1)N1CCN(c2nc3ccccc3s2)CC1` gave MITF act 87, Wnt act 31, Cneo AK release inactive, HIV Env fusion inactive and esBAF inh 46.
For Cc1ccc(NC(=O)c2ccc(OC(F)(F)F)cc2)cc1S(=O)(=O)N(C)C the results were MITF act inactive and HIV Env fusion 62.0.
Screening COc1ccc(C(=O)N/N=C/c2c(CO)cnc(C)c2O)cc1 returned MITF act inactive, Wnt act inactive, HIV Env fusion inactive and ERAP1 inh 32.8.
`COc1ccc2c(c1)CC/C(=C\Nc1ccc3c(c1)OCO3)C2=O` gave MITF act inconclusive, Wnt act inactive, Cneo AK release inactive, ERAP1 inh inactive and esBAF inh 53.2.
For CCC(NC(=O)c1cc(COc2ccc(Cl)cc2OC)on1)c1ccncc1 (centres undefined) the results were MITF act inactive, Wnt act inactive, Cneo AK release inactive, HIV Env fusion inactive, ERAP1 inh inactive and esBAF inh 68.
CO[C@@H]1CN(C)C(=O)c2ccc(NC(=O)Nc3ccc4c(c3)OCO4)cc2OC[C@H](C)NC[C@H]1C was read as Cneo AK release inactive, HIV Env fusion inactive, ERAP1 inh inactive and esBAF inh 92.8.
`COc1ccc(N2CCN(C(=O)COC(=O)[C@@H](NC(=O)OCc3ccccc3)C(C)C)CC2)cc1` gave MITF act inactive, Wnt act inactive, Cneo AK release inactive, HIV Env fusion inactive, ERAP1 inh inactive and esBAF inh inactive.
Screening CCOc1ccc(NC(=O)CN(C)S(=O)(=O)c2cccs2)cc1 returned MITF act inactive, Cneo AK release inactive and esBAF inh 54.0.
O=C(C[C@H]1C=C[C@H](NC(=O)C2CCOCC2)[C@@H](CO)O1)NCc1ccccc1Cl was read as ERAP1 inh inactive.
For Cc1ccc(S(=O)(=O)N[C@@H]2C=C[C@H](CC(=O)NCc3ccccc3F)O[C@@H]2CO)cc1 the results were Cneo AK release inactive, HIV Env fusion inactive, ERAP1 inh inactive and esBAF inh inactive.
Screening CCOC(=O)c1c(C)[nH]c(C)c1C(=O)COC(=O)[C@@H](NC(=O)c1ccccc1OCC)C(C)C returned MITF act inactive, Wnt act inactive, Cneo AK release inactive, HIV Env fusion 102.4 and esBAF inh inactive.
`COc1ccc(-c2cnc3c(c2)C(=O)N([C@H](C)CO)C[C@H](C)[C@H](CN(C)S(=O)(=O)c2ccc(F)cc2)O3)cc1` gave Cneo AK release inactive, HIV Env fusion inactive, ERAP1 inh inactive and esBAF inh inactive.
Cc1ccc(-c2nc(CS(=O)(=O)CC(=O)N3CCCCCC3)c(C)o2)cc1 was read as Wnt act inactive, Cneo AK release inactive, HIV Env fusion 51, ERAP1 inh inactive and esBAF inh inactive.
Screening C[C@H](CO)N1C[C@H](C)[C@H](CN(C)CC2CC2)Oc2cc(C#Cc3ccc(F)cc3)ccc2S1(=O)=O returned Cneo AK release inactive, HIV Env fusion inactive, ERAP1 inh inactive and esBAF inh inactive.
For Cc1ccc(C(CCNC(C)c2cccs2)c2ccco2)cc1 (centres undefined) the results were MITF act inactive, Wnt act inactive, HIV Env fusion 66 and ERAP1 inh inactive.
Cc1ccc(C2=NN3C(=O)c4ccccc4C3C2)cc1 (centres undefined) was read as MITF act inactive, Wnt act 39.3, HIV Env fusion inactive, ERAP1 inh inactive and esBAF inh inactive.
Screening CCOc1ccc(/C=N/NC(=O)c2nnn(-c3nonc3N)c2CN2CCC(C)CC2)cc1 returned MITF act inactive, Wnt act inactive, Cneo AK release inactive, HIV Env fusion inactive, ERAP1 inh inactive and esBAF inh inactive.
`CC(=O)OCCN1c2ccccc2Sc2cnccc21` gave Wnt act inactive, Cneo AK release inactive, HIV Env fusion inconclusive, ERAP1 inh inactive and esBAF inh inactive.
COc1ccc(N(C(=O)Cc2cccs2)C(C(=O)NC2CCCC2)c2ccncc2)cc1 (centres undefined) was read as MITF act inactive, Wnt act inactive, Cneo AK release inactive, HIV Env fusion inactive, ERAP1 inh inactive and esBAF inh inactive.
For CCOC(=O)c1c(NC(=O)CSc2nnc(CNc3ccc(OC)cc3)n2C)sc(C)c1C the results were Wnt act inactive, HIV Env fusion 27 and esBAF inh inactive.
For COCC#Cc1cnc2c(c1)C(=O)N([C@@H](C)CO)C[C@@H](C)[C@H](CN(C)C(=O)CCN1CCCCC1)O2 the results were Cneo AK release inactive, HIV Env fusion inactive, ERAP1 inh inactive and esBAF inh inactive.
Screening COc1cccc(-c2noc(C3CCCN(S(=O)(=O)c4cccc(Cl)c4C)C3)n2)c1 (centres undefined) returned MITF act inactive, Cneo AK release inactive, HIV Env fusion 112.3 and esBAF inh inactive.
Screening CC1(Cc2ccc(Cl)cc2)C(=O)Nc2ccc(S(=O)(=O)NC3CCCCC3)cc21 (centres undefined) returned Wnt act inactive, Cneo AK release inactive, HIV Env fusion 91, ERAP1 inh inactive and esBAF inh inactive.
Screening CNC(=O)C[C@@H]1CC[C@@H]2[C@H](COC[C@@H](O)CN2Cc2ccncc2)O1 returned Cneo AK release inactive, ERAP1 inh inactive and esBAF inh inactive.
`O=C(Nc1ccc(Nc2ccccc2)cc1)c1ccco1` gave MITF act inactive, Cneo AK release inactive, HIV Env fusion inactive and esBAF inh inconclusive.
For COc1ccccc1C#Cc1ccc([C@@H]2[C@@H](C#N)N(C(=O)C3CCCCC3)[C@H]2CO)cc1 the results were Cneo AK release inactive, HIV Env fusion inactive, ERAP1 inh inactive and esBAF inh inactive.
CO[C@H]1CN(C)C(=O)c2cc(NC(=O)c3ccccc3F)ccc2OC[C@H](C)N(CC2CCOCC2)C[C@H]1C was read as Cneo AK release 98, HIV Env fusion inactive, ERAP1 inh inactive and esBAF inh inactive.
`O=C(c1cnccn1)N1CC(=O)N2[C@H](CO)[C@@H](c3ccc(/C=C/c4ccccc4)cc3)[C@H]2C1` gave ERAP1 inh inactive.
Screening Cc1cccc(NC(=O)c2ccc3c(=O)n4c(nc3c2)CCCCC4)n1 returned MITF act inactive, Wnt act 35, HIV Env fusion inactive, ERAP1 inh inactive and esBAF inh inactive.
